Measured values reported in ChEMBL document CHEMBL2062469, “1-(2-Mercaptobenzenesulfonyl)-3-hydroxyguanidines--novel potent antiproliferatives, synthesis and in vitro biological activity” (2012).

How the values were obtained:
Assay type in all cases: functional
[1] = system: EKVX; assay: Cytostatic activity against human EKVX cells
Outline: (§1)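 NCI-60 human tumor cell line screen run by the US National Cancer Institute under the NIH Developmental Therapeutics Program protocol. A single-dose prescreen at 10 µM came first. Selected compounds then went into the 5-dose assay. Cytostatic activity is reported as GI50 (µM).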

[2] = system: OVCAR-4; assay: Cytostatic activity against human OVCAR4 cells; outline: as §1
[3] = system: K562; assay: Cytostatic activity against human K562 cells; outline: as §1
[4] = system: MDA-MB-468; assay: Cytostatic activity against human MDA-MB-468 cells; outline: as §1
[5] = system: SK-MEL-28; assay: Cytostatic activity against human SK-MEL-28 cells; outline: as §1
[6] = system: DU-145; assay: Cytostatic activity against human DU145 cells; outline: as §1
[7] = Cytostatic activity against human […] cells; outline: as §1
[8] = system: SF-268; assay: Cytostatic activity against human SF268 cells; outline: as §1
[9] = system: T47D; assay: Cytostatic activity against human T47D cells
Outline: (§2)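 Human tumour cell lines from the NCI-60 panel, tested at the US National Cancer Institute under the NIH Developmental Therapeutics Program protocol. A single-dose prescreen at 10 µM came first. Selected compounds then went to a 5-dose assay, which gave GI50 and TGI values in µM.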

[10] = system: OVCAR-8; assay: Cytostatic activity against human OVCAR8 cells; outline: as §1
[11] = system: ACHN; assay: Cytostatic activity against human ACHN cells; outline: as §1
[12] = system: LOX IMVI; assay: Cytostatic activity against human LOXIMVI cells; outline: as §1
[13] = system: MDA-MB-435; assay: Cytostatic activity against human MDA-MB-435 cells; outline: as §1
[14] = system: Malme-3M; assay: Cytostatic activity against human MALME-3M cells; outline: as §1
[15] = system: M14; assay: Cytostatic activity against human M14 cells; outline: as §1
[16] = system: MCF7; assay: Cytostatic activity against human MCF7 cells; outline: as §1
[17] = system: UACC-62; assay: Cytostatic activity against human UACC62 cells; outline: as §2
[18] = system: NCI-H522; assay: Cytostatic activity against human NCI-H522 cells; outline: as §1
[19] = system: NCI/ADR-RES; assay: Cytostatic activity against human NCI-ADR-RES cells; outline: as §1
[20] = system: NCI-H226; assay: Cytostatic activity against human NCI-H226 cells; outline: as §1
[21] = system: Hs-578T; assay: Cytostatic activity against human Hs 578T cells; outline: as §1
[22] = system: NCI-H460; assay: Cytostatic activity against human NCI-H460 cells; outline: as §1
[23] = system: A498; assay: Cytostatic activity against human A498 cells; outline: as §1
[24] = system: U-251; assay: Cytostatic activity against human U251 cells; outline: as §2
[25] = system: SF-539; assay: Cytostatic activity against human SF539 cells; outline: as §1
[26] = system: RXF 393; assay: Cytostatic activity against human RXF393 cells; outline: as §1
[27] = system: NCI-H23; assay: Cytostatic activity against human NCI-H23 cells; outline: as §1
[28] = system: HCT-116; assay: Cytostatic activity against human HCT116 cells; outline: as §1
[29] = system: IGROV-1; assay: Cytostatic activity against human IGROV1 cells; outline: as §1
[30] = system: SW-620; assay: Cytostatic activity against human SW620 cells; outline: as §2
[31] = system: MOLT-4; assay: Cytostatic activity against human MOLT4 cells; outline: as §1
[32] = system: SF-295; assay: Cytostatic activity against human SF295 cells; outline: as §1
[33] = system: HCT-15; assay: Cytostatic activity against human HCT15 cells; outline: as §1
[34] = system: PC-3; assay: Cytostatic activity against human PC3 cells; outline: as §1
[35] = system: HT-29; assay: Cytostatic activity against human HT-29 cells; outline: as §1
[36] = system: KM12; assay: Cytostatic activity against human KM12 cells; outline: as §1
[37] = system: UO-31; assay: Cytostatic activity against human UO31 cells; outline: as §2
[38] = system: HOP-92; assay: Cytostatic activity against human HOP92 cells; outline: as §1
[39] = system: 786-0; assay: Cytostatic activity against human 786-0 cells; outline: as §1
[40] = system: MDA-MB-231; assay: Cytostatic activity against human MDA-MB-231/ATCC cells; outline: as §1
[41] = system: BT-549; assay: Cytostatic activity against human BT549 cells; outline: as §1
[42] = system: OVCAR-5; assay: Cytostatic activity against human OVCAR5 cells; outline: as §1
[43] = system: CAKI-1; assay: Cytostatic activity against human Caki1 cells; outline: as §1
[44] = system: COLO 205; assay: Cytostatic activity against human COLO205 cells; outline: as §1
[45] = system: SN12C; assay: Cytostatic activity against human SN12C cells; outline: as §1
[46] = system: SK-OV-3; assay: Cytostatic activity against human SKOV3 cells; outline: as §1
[47] = system: SK-MEL-5; assay: Cytostatic activity against human SK-MEL-5 cells; outline: as §1
[48] = system: OVCAR-3; assay: Cytostatic activity against human OVCAR3 cells; outline: as §1
[49] = system: CCRF-CEM; assay: Cytostatic activity against human CCRF-CEM cells; outline: as §1
[50] = system: NCI-H322M; assay: Cytostatic activity against human NCI-H322M cells; outline: as §1
[51] = system: SNB-19; assay: Cytostatic activity against human SNB19 cells; outline: as §1
[52] = system: HOP-62; assay: Cytostatic activity against human HOP62 cells; outline: as §1
[53] = system: SNB-75; assay: Cytostatic activity against human SNB75 cells; outline: as §2
[54] = system: SR; assay: Cytostatic activity against human SR cells; outline: as §2
[55] = system: UACC-257; assay: Cytostatic activity against human UACC257 cells; outline: as §2
[56] = system: HCC 2998; assay: Cytostatic activity against human HCC2998 cells; outline: as §1
[57] = system: SK-MEL-2; assay: Cytostatic activity against human SK-MEL-2 cells; outline: as §1

SMILES: N=C(NO)NS(=O)(=O)c1cc(-c2nc(-c3ccccc3)no2)c(Cl)cc1SCc1ccccc1
- GI50 [1]: 1.36 µM
- TGI [1]: 2.71 µM
- GI50 [2]: 1.6 µM
- TGI [2]: 4.06 µM
- GI50 [3]: 1.87 µM
- TGI [3]: 4.74 µM
- GI50 [4]: 1.56 µM
- TGI [4]: 3.04 µM
- GI50 [5]: 1.71 µM
- TGI [5]: 3.46 µM
- GI50 [6]: 1.71 µM
- TGI [6]: 3.17 µM
- GI50 [7]: 2.34 µM
- TGI [7]: 9.03 µM
- GI50 [8]: 1.74 µM
- TGI [8]: 3.95 µM
- GI50 [9]: 1.7 µM
- TGI [9]: 3.48 µM
- GI50 [10]: 1.72 µM
- TGI [10]: 3.82 µM
- GI50 [11]: 2.02 µM
- TGI [11]: 3.9 µM
- GI50 [12]: 1.63 µM
- TGI [12]: 4.09 µM
- GI50 [13]: 1.51 µM
- TGI [13]: 3.08 µM
- GI50 [14]: 1.8 µM
- TGI [14]: 7.42 µM
- GI50 [15]: 2.15 µM
- TGI [15]: 4.39 µM
- GI50 [16]: 1.45 µM
- TGI [16]: 2.97 µM
- GI50 [17]: 1.84 µM
- TGI [17]: 3.83 µM
- GI50 [18]: 1.32 µM
- TGI [18]: 2.97 µM
- GI50 [19]: 2.06 µM
- TGI [19]: 5.05 µM
- GI50 [20]: 2.23 µM
- TGI [20]: 4.8 µM
- GI50 [21]: 2.55 µM
- TGI [21]: 6.36 µM
- GI50 [22]: 1.94 µM
- TGI [22]: 3.95 µM
- GI50 [23]: 2.57 µM
- TGI [23]: 7.85 µM
- GI50 [24]: 1.36 µM
- TGI [24]: 2.84 µM
- GI50 [25]: 2.72 µM
- TGI [25]: 6.44 µM
- GI50 [26]: 1.52 µM
- TGI [26]: 2.97 µM
- GI50 [27]: 1.86 µM
- TGI [27]: 4.36 µM
- GI50 [28]: 1.67 µM
- TGI [28]: 3.32 µM
- GI50 [29]: 2.38 µM
- TGI [29]: 7.53 µM
- GI50 [30]: 1.68 µM
- TGI [30]: 3.21 µM
- GI50 [31]: 1.45 µM
- TGI [31]: 3.74 µM
- GI50 [32]: 2.05 µM
- TGI [32]: 5.79 µM
- GI50 [33]: 1.79 µM
- TGI [33]: 3.83 µM
- GI50 [34]: 1.79 µM
- TGI [34]: 3.88 µM
- GI50 [35]: 1.9 µM
- TGI [35]: 3.49 µM
- GI50 [36]: 1.77 µM
- TGI [36]: 3.55 µM
- GI50 [37]: 1.4 µM
- TGI [37]: 7.64 µM
- GI50 [38]: 1.99 µM
- TGI [38]: 9.01 µM
- GI50 [39]: 2.75 µM
- TGI [39]: 7.06 µM
- GI50 [40]: 2.03 µM
- TGI [40]: 5.24 µM
- GI50 [41]: 2.45 µM
- TGI [41]: 5.23 µM
- GI50 [42]: 2.07 µM
- TGI [42]: 5.31 µM
- GI50 [43]: 1.67 µM
- TGI [43]: 3.65 µM
- GI50 [44]: 1.86 µM
- TGI [44]: 3.39 µM
- GI50 [45]: 1.53 µM
- TGI [45]: 3.27 µM
- GI50 [46]: 2.2 µM
- TGI [46]: 4.55 µM
- GI50 [47]: 1.48 µM
- TGI [47]: 2.86 µM
- GI50 [48]: 1.69 µM
- TGI [48]: 3.12 µM
- GI50 [49]: 1.91 µM
- TGI [49]: 5.3 µM
- GI50 [50]: 3.48 µM
- TGI [50]: 16.2 µM
- GI50 [51]: 3.56 µM
- TGI [51]: 18.7 µM
- GI50 [52]: 2.23 µM
- TGI [52]: 5.12 µM
- GI50 [53]: 1.22 µM
- TGI [53]: 3.94 µM
- GI50 [54]: 1.43 µM
- TGI [54]: 5.88 µM
- GI50 [55]: 1.68 µM
- TGI [55]: 3.53 µM
- GI50 [56]: 2.01 µM
- TGI [56]: 4.03 µM
- GI50 [57]: 1.96 µM
- TGI [57]: 4.03 µM
